26 molecules from ChEMBL document CHEMBL3817772, “Design, Synthesis, and Biological Evaluations of Hydroxypyridonecarboxylic Acids as Inhibitors of HIV Reverse Transcriptase Associated RNase H” (J Med Chem, 2016) can be followed below.

In test [1] the target is Human immunodeficiency virus type 1 integrase (Human immunodeficiency virus 1, UniProt Q7ZJM1, C280S/F185K). The test can be described thus: Inhibition of full-length HIV-1 integrase F185K/C280S double mutant strand transfer activity expressed in Escherichia coli BL21(DE3) using oligo DNA as substrate preincubated for 10 mins followed by substrate addition incubated for 30 mins by plate reader analysis.
Human immunodeficiency virus type 1 integrase, sequence (Q7ZJM1 entry or part of it C280S/F185K): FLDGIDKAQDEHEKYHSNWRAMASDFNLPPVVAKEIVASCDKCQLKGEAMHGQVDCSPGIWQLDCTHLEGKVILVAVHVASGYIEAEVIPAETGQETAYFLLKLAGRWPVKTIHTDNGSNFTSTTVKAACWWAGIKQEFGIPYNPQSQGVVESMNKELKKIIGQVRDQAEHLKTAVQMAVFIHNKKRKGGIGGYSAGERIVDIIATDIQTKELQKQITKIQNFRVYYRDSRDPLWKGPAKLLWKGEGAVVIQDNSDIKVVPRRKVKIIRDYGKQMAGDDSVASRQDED

Test [2] can be described thus: Inhibition of HIV-1 RT-RNase H activity expressed in Escherichia coli JM109 using DNA 3'-end directed cleavage measuring HTS-2 as substrate by fluorescence-based assay. More on the design: species or system Human immunodeficiency virus 1. A digest of the protocol:
(§1)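 RT RNase H cleavage of fluorescein/Dabcyl-labelled RNA/DNA duplexes, with substrate in excess over RT. HTS-1 probes internal cleavage, HTS-2 DNA 3'-end-directed cleavage, and HTS-3 (fluorescein RNA annealed to Dabcyl DNA) RNA 5'-end-directed cleavage.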

Test [3] can be described thus: Inhibition of HIV-1 RT-RNase H domain fragment expressed in Escherichia coli by fluorescence-based assay. More on the design: species or system Human immunodeficiency virus 1.
Test [4] addresses Human immunodeficiency virus type 1 reverse transcriptase (Human immunodeficiency virus 1, UniProt Q72547). Put plainly: Inhibition of HIV-1 RT RNA-dependent DNA polymerase activity expressed in Escherichia coli JM109 using [3H]TTP/ poly(rA)-oligo(dT)16 as substrate incubated for 20 mins by liquid scintillation spectrometric analysis. In outline:
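RNA-dependent DNA polymerase reaction in 50 mM Tris-HCl pH 7.4 (37°C), 60 mM KCl, 5 mM MgCl2, with 10 µM [3H]-TTP and 40 nM poly(rA)-oligo(dT)16. Started with 10 nM RT, 20 min at 37°C. Quenched in ice-cold 10% TCA plus 20 mM sodium pyrophosphate, glass-fiber filtered, washed with TCA and ethanol. Incorporation counted by liquid scintillation.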

Test [5] can be described thus: Inhibition of HIV-1 RT-RNase H activity expressed in Escherichia coli JM109 using internal cleavage measuring HTS-1 as substrate by fluorescence-based assay. Details: species or system Human immunodeficiency virus 1. A digest of the protocol:
as §1

Test [6] is described as follows: Inhibition of HIV-1 RT-RNase H activity expressed in Escherichia coli JM109 using RNA 5'-end directed cleavage measuring HTS-3 as substrate by fluorescence-based assay. More on the design: species or system Human immunodeficiency virus 1. In outline:
as §1

Test [7] relates to Human immunodeficiency virus 1. Put plainly: Inhibition of HIV-1 RT-RNase H domain expressed in Escherichia coli JM109 at 30 uM using HTS-1 as substrate preincubated with substrate for 10 mins followed by compound/MgCl2 addition incubated for 10 mins by fluorescence-based assay. In outline:
(§2)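 Order-of-addition RNase H assay, HIV-1 RT in this format. Final conditions: 100 nM RT, 250 nM HTS-1 RNA/DNA duplex, 6 mM MgCl2, 30 µM inhibitor, 1% DMSO. RT is pre-incubated 10 min at 37 °C with the specified components. Missing components are then added and the reaction runs 10 min at 37 °C. Fluorescence signal is corrected against a DMSO-only control. Mean ± SD of two independent experiments.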

Test [8] deals with Human immunodeficiency virus 1. Put plainly: Inhibition of HIV-1 RT-RNase H domain expressed in Escherichia coli JM109 at 30 uM using HTS-1 as substrate preincubated with compound/substrate for 10 mins followed by MgCl2 addition incubated for 10 mins by fluorescence-based assay. A digest of the protocol: as §2
For test [9], the system named is Human immunodeficiency virus 1. The test can be described thus: Inhibition of HIV-1 RT-RNase H domain expressed in Escherichia coli JM109 at 30 uM using HTS-1 as substrate preincubated with substrate for 10 mins followed by compound/MgCl2 addition incubated for 2 mins by fluorescence-based assay. A digest of the protocol: (§3)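 Excess-RT order-of-addition RNase H assay. RT is pre-incubated 10 min at 37 °C with inhibitor or with substrate. Remaining components are added and the reaction runs 2 min at 37 °C. Fluorescence is DMSO-control corrected. Mean ± SD of two independent experiments.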

In test [10] the test system is Human immunodeficiency virus 1. The test can be described thus: Inhibition of HIV-1 RT-RNase H domain expressed in Escherichia coli JM109 at 30 uM using HTS-1 as substrate preincubated for 10 mins followed by substrate/MgCl2 addition incubated for 2 mins by fluorescence-based assay. A digest of the protocol: as §3
Test [11] concerns Human immunodeficiency virus 1. The test can be described thus: Inhibition of HIV-1 RT-RNase H domain expressed in Escherichia coli JM109 at 30 uM using HTS-1 as substrate preincubated for 10 mins followed by substrate/MgCl2 addition incubated for 10 mins by fluorescence-based assay. A digest of the protocol: as §2
Test [12] concerns Human immunodeficiency virus 1. Put plainly: Inhibition of HIV-1 RT-RNase H domain expressed in Escherichia coli JM109 at 30 uM using HTS-1 as substrate preincubated with compound and MgCl2 for 10 mins followed by substrate addition incubated for 10 mins by fluorescence-based assay. In outline: as §2

As for `O=C(O)c1cn(Cc2ccncc2)cc(O)c1=O`, the IC50 in test [1] was more than 100 µM; in [2] it was more than 25 µM; in [3], more than 25 µM; in test [4], more than 25 µM; in test [5], more than 25 µM; in test [6], more than 25 µM.
With `CCOC(=O)c1cn(Cc2ccc(F)cc2)cc(O)c1=O`, the IC50 in [1] is more than 100 µM; in test [2] it was more than 25 µM; in test [3], more than 25 µM; in [4] it was more than 25 µM; in test [5], more than 25 µM; in test [6], more than 25 µM.
For `CS(=O)(=O)c1ccc(Cn2cc(O)c(=O)c(C(=O)O)c2)cc1`, the IC50 is more than 100 µM in test [1]; more than 25 µM in test [2]; 25 µM in test [3]; more than 25 µM in test [4]; more than 25 µM in test [5]; more than 25 µM in [6].
Turning to `O=C(O)c1cn(-c2ccccc2)cc(O)c1=O`, the IC50 was 37 µM in test [1]; more than 25 µM in test [2]; more than 25 µM in [3]; more than 25 µM in test [4]; more than 25 µM in test [5]; more than 25 µM in [6].
As to `O=C(O)c1cn(Cc2ccc(Cl)cc2)cc(O)c1=O`, the IC50 in [2], in test [4] and in test [6] was more than 25 µM throughout.
Take `O=C(O)c1cn(Cc2ccc(-c3cnc4ccccc4c3)cc2)cc(O)c1=O`: the inhibition in [7] turned out to be 50%; in test [8], 66%; in test [9], 74%; in test [10] it was 91%; in [11] it was 95%; in test [12], 68%. The molecule further displayed a half-maximal inhibitory concentration (IC50) in [5] of 0.9 µM.
As for `O=C(O)c1c[nH]cc(O)c1=O`, the IC50 in [1] is more than 100 µM; in test [2], more than 25 µM; in [3] it was 22 µM; in test [4], more than 25 µM; in test [5], more than 25 µM; in [6], more than 25 µM.
For `O=C(O)c1cn(Cc2ccccc2-c2ccccc2)cc(O)c1=O`, the IC50 is 17 µM in test [1]; 25 µM in [2]; 5.1 µM in [3]; more than 25 µM in test [4]; 7.7 µM in [5]; more than 25 µM in [6].
For `Cc1cc(Cn2cc(O)c(=O)c(C(=O)O)c2)ccc1F`, the IC50 in test [1] is more than 100 µM; in test [2] it was more than 25 µM; in test [3] it was 9.8 µM; in test [4], more than 25 µM; in test [5], 17 µM; in test [6], more than 25 µM.
Consider `O=C(O)c1cn(Cc2ccc(F)cc2)cc(O)c1=O`, for which the 50% inhibitory concentration (IC50) in test [1] was 35 µM; in [2], more than 25 µM; in [3], 7.8 µM; in test [4], more than 25 µM; in test [5], 17 µM; in test [6], more than 25 µM.
Take `O=C(O)c1ccc(Cn2cc(O)c(=O)c(C(=O)O)c2)cc1`: the IC50 in [1] was more than 100 µM; in test [2], more than 25 µM; in test [3], 14 µM; in [4], more than 25 µM; in [5], more than 25 µM; in test [6], more than 25 µM.
Take `O=C(O)c1cn(CC2(c3ccccc3)CCCC2)cc(O)c1=O`: the IC50 in test [1] was determined as 14 µM; in test [2], 5.1 µM; in test [3] it was 8.2 µM; in test [4], 1.8 µM; in test [5], 1.5 µM; in [6], 4.9 µM. In addition, the inhibition in test [7] came to 18%; in [8], 38%; in [9] it was 15%; in test [10], 42%; in [11], 75%; in [12] it was 84%.
With `O=C(O)c1cn(Cc2ccc(Cl)cc2Cl)cc(O)c1=O`, the IC50 in [1] is 25 µM; in [2], more than 25 µM; in test [3], 4.2 µM; in test [4], more than 25 µM; in [5], 12 µM; in test [6], more than 25 µM.
Take `NCc1ccc(-c2ccc(Cn3cc(O)c(=O)c(C(=O)O)c3)cc2)cc1`: the IC50 was 7.79 µM in test [1]; 4.4 µM in [2]; 4.4 µM in test [3]; 3.2 µM in [4]; 3.9 µM in test [6].
In test [4], `O=C(O)c1cn(Cc2ccc(-c3cccnc3)cc2)cc(O)c1=O` registered an IC50 of more than 25 µM.
Regarding `NC(=O)c1cn(Cc2ccc(F)cc2)cc(O)c1=O`, the IC50 is 32 µM in [1]; more than 25 µM in test [2]; 6.8 µM in [3]; more than 25 µM in [4]; 12 µM in test [5]; more than 25 µM in test [6].
Turning to `O=C(O)c1cn(Cc2cccc(C(F)(F)F)c2)cc(O)c1=O`, the IC50 in test [2], in test [4] and in [6] was more than 25 µM in each case.
For the molecule `COc1ccc(Cn2cc(O)c(=O)c(C(=O)O)c2)cc1`, the inhibition in [7] worked out at 21%; in test [8] it was 27%; in test [9] it was 58%; in [10] it was 70%; in [11], 69%; in test [12], 52%. Further, the IC50 in test [4] was more than 25 µM.
For the molecule `O=C(O)c1cn(Cc2ccc(F)c(Cl)c2)cc(O)c1=O`, the IC50 in [1] was 44.5 µM; in [2], more than 25 µM; in [3], 9.8 µM; in test [4], more than 25 µM; in [5], 18 µM; in [6], more than 25 µM.
For `O=C(O)c1cn(Cc2ccc(F)cc2F)cc(O)c1=O`, the IC50 was more than 100 µM in test [1]; more than 25 µM in test [2]; 6.8 µM in test [3]; more than 25 µM in test [4]; 13 µM in test [5]; more than 25 µM in test [6].
For `O=C(O)c1cn(Cc2ccc(-c3ccccc3)cc2)cc(O)c1=O`, the IC50 was determined as 22 µM in test [1]; 2.8 µM in test [2]; 1.8 µM in [3]; 2.2 µM in [4]; 2.5 µM in [5]; 2.9 µM in [6]. In addition, the inhibition is 21% in test [7]; 37% in test [8]; 59% in [9]; 78% in [10]; 68% in [11]; 36% in test [12].
For `O=C(O)c1cn(Cc2ccc(Cl)c(Cl)c2)cc(O)c1=O`, the concentration for half-maximal inhibition (IC50) in [1] was 36 µM; in test [2], more than 25 µM; in [3], 4.7 µM; in test [4], more than 25 µM; in [5] it was 14 µM; in [6], more than 25 µM.
As to `CC(c1ccc(F)cc1)n1cc(O)c(=O)c(C(=O)O)c1` (stereo not drawn), the IC50 is 34 µM in test [1]; more than 25 µM in test [2]; 5.3 µM in test [3]; more than 25 µM in test [4]; 16 µM in test [5]; more than 25 µM in test [6].
As to `O=C(O)c1cn(Cc2ccc(Br)cc2)cc(O)c1=O`, the IC50 is more than 100 µM in test [1]; more than 25 µM in test [2]; more than 25 µM in [3]; more than 25 µM in [4]; more than 25 µM in test [5]; more than 25 µM in test [6].
`CC(c1cccc2ccccc12)n1cc(O)c(=O)c(C(=O)O)c1` (stereo not drawn): the IC50 in test [1] is 2.26 µM; in test [2] it was more than 25 µM; in test [3], 3.7 µM; in test [4], 19 µM; in test [5] it was 7 µM; in test [6], 13 µM.
As for `O=C(O)c1cn(Cc2ccccc2)cc(O)c1=O`, the IC50 in test [1] was 35 µM; in [2], more than 25 µM; in test [3] it was 11 µM; in test [4], more than 25 µM; in test [5], more than 25 µM; in test [6], more than 25 µM.
